Here are results for 4 molecules from PMC6482957 (Nature structural & molecular biology, 2018).

For experiment [1], the system named is BD-RING-PHD (BRP) region of p300. The experiment can be described thus: 1H,15N HSQC NMR titration, p300 BD-RING-PHD. It counts as binding, human. The note with it: 15N-labeled BD-RING-PHD, 298K, pH 7.0.
A further experiment has as its system p300-ZZ. The experiment can be described thus: 1H,15N HSQC NMR titration, p300-ZZ. Type of experiment: binding, human. The following applies: HSQC. In short, it runs like this:
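Human p300 ZZ (aa 1663–1713) carried an N-terminal His-tag and was expressed in BL21(DE3) RIL in M9 with 15NH4Cl and 0.05 mM ZnCl2. Induction was 0.2 mM IPTG, overnight at 18 °C. Protein was Ni-NTA purified and the tag cleaved. 0.1 mM sample in 20 mM Tris-HCl pH 7.0, 100 mM NaCl, 5 mM DTT, 8% D2O. Unlabeled HAT domain (1:2) was added first, then H3 peptide; chemical shift changes were monitored at 298K.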

Experiment [2] concerns the target T1, human p300 ZZ domain (aa 1663–1713) (human, UniProt Q09472 1663-1713).
T1 sequence: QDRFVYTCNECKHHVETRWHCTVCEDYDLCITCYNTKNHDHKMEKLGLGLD
The experiment can be described thus: crystal structure.

Experiment [3] deals with T1, human p300 ZZ domain (aa 1663–1713). Nature of the experiment: NMR titration.
The target in experiment [4] is T2, p300 HAT-ZZ domain (aa 1287–1713, Y1467F) (human, UniProt Q09472 1287-1713, Y1467F).
T2 sequence: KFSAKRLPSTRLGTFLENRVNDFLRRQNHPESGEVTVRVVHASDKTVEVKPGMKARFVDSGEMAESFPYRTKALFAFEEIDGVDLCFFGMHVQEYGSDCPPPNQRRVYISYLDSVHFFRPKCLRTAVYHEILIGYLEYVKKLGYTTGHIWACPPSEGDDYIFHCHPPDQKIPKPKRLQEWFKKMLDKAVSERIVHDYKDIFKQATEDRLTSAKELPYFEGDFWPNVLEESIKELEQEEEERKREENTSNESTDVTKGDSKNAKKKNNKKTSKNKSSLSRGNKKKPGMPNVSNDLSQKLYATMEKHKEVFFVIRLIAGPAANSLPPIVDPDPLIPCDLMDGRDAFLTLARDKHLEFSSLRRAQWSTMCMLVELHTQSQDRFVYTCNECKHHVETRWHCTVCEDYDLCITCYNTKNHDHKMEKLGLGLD
The experiment can be described thus: NMR titration.

B1: HAT domain: p300 HAT domain (aa 1287–1663, Y1467F) (protein)
chain: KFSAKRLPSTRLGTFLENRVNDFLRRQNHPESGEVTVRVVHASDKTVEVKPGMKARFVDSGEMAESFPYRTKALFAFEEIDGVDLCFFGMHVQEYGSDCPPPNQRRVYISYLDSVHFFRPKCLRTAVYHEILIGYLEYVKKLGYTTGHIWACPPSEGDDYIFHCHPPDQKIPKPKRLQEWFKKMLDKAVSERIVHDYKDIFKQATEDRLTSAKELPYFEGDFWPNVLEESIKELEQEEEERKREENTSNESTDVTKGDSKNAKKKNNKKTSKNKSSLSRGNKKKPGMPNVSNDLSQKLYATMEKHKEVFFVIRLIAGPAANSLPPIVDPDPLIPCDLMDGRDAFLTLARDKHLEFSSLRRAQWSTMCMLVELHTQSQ
modifications: left off: His-tag, N-terminal, cleaved
As to B1, the “Interaction with BD-RING-PHD” value in experiment [1] is “rapid disappearance of resonances”. In addition, in the experiment on p300-ZZ (298K, pH 7.0, HAT (1:2 molar ratio) added first, then peptide), the “Resonance perturbations in p300-ZZ in presence of HAT domain” value is reported as “very small changes in ZZ”. In addition, the “Interaction between isolated HAT and ZZ domains” value in the experiment on p300-ZZ (p300-ZZ with unlabeled HAT (1:2 molar ratio)) is recorded as “interact only weakly”.

Regarding ARTKQT [histone H3 tail (residues 1–6)], the binding result in experiment [2] was “binds”.

Take VRTKQT [H3A1V1–6]: the “fold reduction in binding against the peptide with Ala1” value in experiment [3] is roughly 3 fold.

B2: p300 BD-RING-PHD region (aa 1047–1278) (domain or fragment)
chain: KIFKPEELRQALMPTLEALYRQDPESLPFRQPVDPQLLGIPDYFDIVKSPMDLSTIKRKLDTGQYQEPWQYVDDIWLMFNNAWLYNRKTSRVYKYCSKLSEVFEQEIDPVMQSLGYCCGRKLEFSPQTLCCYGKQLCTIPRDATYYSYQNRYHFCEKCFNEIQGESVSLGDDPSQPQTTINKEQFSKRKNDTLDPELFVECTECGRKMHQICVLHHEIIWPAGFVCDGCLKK
For B2, in experiment [4], the binding result is given as “binds”.
